Our source for the Activity and fold change (FC) values is ChEMBL document CHEMBL4371016, “Proline- and Arginine-Rich Peptides as Flexible Allosteric Modulators of Human Proteasome Activity” (J Med Chem, 2019).

The source made the active and inactive calls. The rule behind the calls is not given here. Residues, ends and D or L forms follow the SMILES beside them.

The target of assay [1] is T1, 20S proteasome (Homo sapiens) (UniProt P49721+P20618+P28074+P28062+P28065+P28072+P25786+P25787+P25788+P25789+P28066+P60900+O14818+Q8TAA3+P40306+A5LHX3+P49720+P28070+Q99436). Kind of assay: Negative allosteric modulation of SDS-activated human erythrocytes 20S proteasome assessed as reduction in human alpha-synuclein degradation at 1 uM after 1 hr by SDS-PAGE analysis. In short, it runs like this:
(§1)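 Human α-synuclein or yeast enolase digested by human 20S activated with 0.01% SDS (20S:substrate 1:100 pmol α-syn, 1:10 pmol enolase) in 20 mM HEPES pH 7.4 at 37 °C for 1 h (α-syn) or 4 h (enolase). DMSO at or below 0.05%. SDS–PAGE (12% or 10%) with Coomassie staining; remaining substrate densitometry as percent of control; at least three experiments, mean ± SEM.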

Assay [2] addresses T2, Proteasome component C5 (Homo sapiens) (UniProt P20618).
T2 sequence (whole entry): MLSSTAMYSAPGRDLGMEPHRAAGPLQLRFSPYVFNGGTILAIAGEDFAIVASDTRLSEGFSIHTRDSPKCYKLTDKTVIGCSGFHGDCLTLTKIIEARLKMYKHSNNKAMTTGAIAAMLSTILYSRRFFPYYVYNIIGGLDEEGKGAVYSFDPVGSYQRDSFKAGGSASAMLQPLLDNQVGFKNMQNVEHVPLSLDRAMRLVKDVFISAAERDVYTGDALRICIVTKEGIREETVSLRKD
The assay is described as follows: Positive allosteric modulation of latent human erythrocytes 20S proteasome caspase like activity at 10 uM measured every 1 min up to 60 mins by fluorescence assay relative to control.

For assay [3], the target named is T1, 20S proteasome (Homo sapiens). The assay is described as follows: Positive allosteric modulation of SDS-activated human erythrocytes 20S proteasome assessed as increase in yeast enolase degradation at 10 uM after 4 hr by SDS-PAGE analysis.
The target is the same in assay [4]. Kind of assay: Effect on alpha-face conformations of latent human erythrocytes 20S proteasome assessed as open state conformation at 1 uM by atomic force microscopic method (reference value: 7%).
The target in assay [5] is T3, Proteasome Macropain subunit MB1 (Homo sapiens) (UniProt P28074).
T3 sequence (whole entry): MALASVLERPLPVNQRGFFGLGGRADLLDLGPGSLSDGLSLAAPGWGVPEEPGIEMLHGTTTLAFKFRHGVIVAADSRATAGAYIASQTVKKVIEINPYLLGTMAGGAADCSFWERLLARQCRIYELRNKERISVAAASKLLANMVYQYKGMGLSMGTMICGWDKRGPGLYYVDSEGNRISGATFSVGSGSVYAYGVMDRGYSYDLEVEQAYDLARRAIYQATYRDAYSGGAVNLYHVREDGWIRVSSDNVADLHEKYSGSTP
The assay is described as follows: Stimulation of 20S proteasome chymotrypsin like activity in human primary fibroblasts preincubated for 24 hrs followed by Suc-LLVY-AMC substrate addition and measured at 2 mins interval up to 60 mins by fluorescence assay. The procedure, abridged: (§2)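 Fibroblasts (GM04390, 3% O2, 37 °C) exposed to 0.1–20 μM peptide or DMSO for 24 h after Optimem switch. Cells scraped, lysed in 50 mM Tris/HCl pH 7.4, 5 mM MgCl2, 1 mM DTT by mechanical lysis and freeze fractionation. Bradford-normalised lysate (1 μg in 100 μL) incubated with 50 μM Suc-LLVY-AMC; fluorescence ex 370/em 460 nm.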

Assay [6] deals with Proteasome subunit beta type-6 (Homo sapiens) (UniProt P28072). Kind of assay: Positive allosteric modulation of latent human erythrocytes 20S proteasome caspase like activity at 10 uM using Z-LLE-AMC as substrate measured every 1 min up to 60 mins by fluorescence assay relative to control.
Chain of Proteasome subunit beta type-6 (Homo sapiens) (P28072 whole entry, looked up): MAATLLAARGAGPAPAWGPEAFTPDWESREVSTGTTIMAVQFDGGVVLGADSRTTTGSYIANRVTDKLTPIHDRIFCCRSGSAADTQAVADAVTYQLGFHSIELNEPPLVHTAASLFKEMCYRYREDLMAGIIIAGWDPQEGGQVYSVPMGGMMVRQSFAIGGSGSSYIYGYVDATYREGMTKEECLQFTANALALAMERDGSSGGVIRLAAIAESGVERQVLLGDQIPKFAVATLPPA
For assay [7], the target named is T1, 20S proteasome (Homo sapiens). Kind of assay: Positive allosteric modulation of SDS-activated human erythrocytes 20S proteasome assessed as increase in yeast enolase degradation at 1 uM after 4 hr by SDS-PAGE analysis relative to control.
The target of assay [8] is T3, Proteasome Macropain subunit MB1 (Homo sapiens). Kind of assay: Negative allosteric modulation of SDS-activated human erythrocytes 20S proteasome chymotrypsin like activity up to 10 uM using LFP as substrate measured every 2 mins up to 60 mins by fluorescence assay.
Assay [9] has the same target. The assay is described as follows: Positive allosteric modulation of 1 uM Rpt5-activated human erythrocytes 20S proteasome chymotrypsin like activity up to 10 uM using Suc-LLVY-AMC as substrate measured every 1 min up to 60 mins by fluorescence assay.
The target is the same in assay [10]. Kind of assay: Positive allosteric modulation of latent human erythrocytes 20S proteasome chymotrypsin like activity using LFP as substrate measured every 2 mins up to 60 mins by fluorescence assay.
Assay [11] shares this target. Kind of assay: Positive allosteric modulation of latent human erythrocytes 20S proteasome chymotrypsin like activity at 25 uM using Suc-LLVY-AMC as substrate measured every 2 mins up to 60 mins by fluorescence assay relative to control.
Assay [12] has the same target. The assay is described as follows: Positive allosteric modulation of latent human erythrocytes 20S proteasome chymotrypsin like activity at 25 uM using LFP as substrate measured every 2 mins up to 60 mins by fluorescence assay relative to control.
The target is the same in assay [13]. The assay is described as follows: Stimulation of 20S proteasome chymotrypsin like activity in human primary fibroblasts at 10 uM preincubated for 24 hrs followed by Suc-LLVY-AMC substrate addition and measured at 2 mins interval up to 60 mins by fluorescence assay relative to control. In short, it runs like this: as §2
Assay [14] concerns the target T1, 20S proteasome (Homo sapiens). The assay is described as follows: Positive allosteric modulation of SDS-activated human erythrocytes 20S proteasome assessed as increase in human alpha-synuclein degradation at 10 uM after 1 hr by SDS-PAGE analysis.
For assay [15] the target is unchanged. Kind of assay: Effect on alpha-face conformations of latent human erythrocytes 20S proteasome assessed as intermediate state conformation at 1 uM by atomic force microscopic method (reference value: 22%).
Assay [16] addresses T3, Proteasome Macropain subunit MB1 (Homo sapiens). The assay is described as follows: Negative allosteric modulation of 10 uM Rpt5-activated human erythrocytes 20S proteasome chymotrypsin like activity up to 10 uM using Suc-LLVY-AMC as substrate measured every 1 min up to 60 mins by fluorescence assay.
For assay [17], the target named is T1, 20S proteasome (Homo sapiens). Kind of assay: Negative allosteric modulation of SDS-activated human erythrocytes 20S proteasome assessed as reduction in yeast enolase degradation at 10 uM after 4 hr by SDS-PAGE analysis.
Assay [18] shares this target. The assay is described as follows: Negative allosteric modulation of SDS-activated human erythrocytes 20S proteasome assessed as reduction in yeast enolase degradation at 1 uM after 4 hr by SDS-PAGE analysis.
For assay [19], the target named is T3, Proteasome Macropain subunit MB1 (Homo sapiens). Kind of assay: Positive allosteric modulation of latent human erythrocytes 20S proteasome chymotrypsin like activity at 5 uM using Suc-LLVY-AMC as substrate measured every 2 mins up to 60 mins by fluorescence assay relative to control.
Assay [20] shares this target. The assay is described as follows: Positive allosteric modulation of latent human erythrocytes 20S proteasome chymotrypsin like activity up to 10 uM using LFP as substrate measured every 2 mins up to 60 mins by fluorescence assay.
For assay [21] the target is unchanged. The assay is described as follows: Positive allosteric modulation of latent human erythrocytes 20S proteasome chymotrypsin like activity up to 10 uM using LFP as substrate measured every 2 mins up to 60 mins by fluorescence assay.
For assay [22], the target named is Proteasome Macropain subunit (Homo sapiens) (UniProt P49721). Kind of assay: Negative allosteric modulation of SDS-activated human erythrocytes 20S proteasome trypsin like activity at 10 uM using Boc-LRR-AMC as substrate measured every 2 mins up to 60 mins by fluorescence assay.
Chain of Proteasome Macropain subunit (Homo sapiens) (P49721 whole entry): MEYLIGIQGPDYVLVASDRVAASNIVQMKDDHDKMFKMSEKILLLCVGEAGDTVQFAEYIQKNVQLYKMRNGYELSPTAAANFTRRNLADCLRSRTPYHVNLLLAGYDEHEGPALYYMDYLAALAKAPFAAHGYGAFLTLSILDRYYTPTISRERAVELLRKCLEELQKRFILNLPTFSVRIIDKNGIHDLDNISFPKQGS
Assay [23] has as its target T2, Proteasome component C5 (Homo sapiens). The assay is described as follows: Negative allosteric modulation of SDS-activated human erythrocytes 20S proteasome caspase like activity at lower concentration using Z-LLE-AMC as substrate measured every 2 mins up to 60 mins by fluorescence assay.
The target in assay [24] is T1, 20S proteasome (Homo sapiens). Kind of assay: Negative allosteric modulation of SDS-activated human erythrocytes 20S proteasome assessed as reduction in human alpha-synuclein degradation at 10 uM after 1 hr by SDS-PAGE analysis. The procedure, abridged:
as §1

With `C[C@H](NC(=O)[C@H](Cc1ccc(O)cc1)NC(=O)[C@H](Cc1ccc(O)cc1)NC(=O)[C@@H]1CCCN1C(=O)[C@@H]1CCCN1C(=O)[C@@H]1CCCN1C(=O)[C@@H]1CCCN1C(=O)[C@H](CCCNC(=N)N)NC(=O)[C@H](CCCNC(=N)N)NC(=O)[C@@H](N)CCCNC(=N)N)C(=O)O` (H-RRRPPPPYYA-OH), the result in [1], in [8] and in [16] was inactive. For the same compound, the fold change (FC) is 5 to 7 in assay [2]; 5 to 7 in [6]; > 2 in assay [7]; 2 in [9]; < 7 in [11]; 14 in [12]. The fold change (FC) in assay [13] is 3. Further, the result in assay [3] and in [14] was Active. The Activity in assay [4] was 18%; in assay [5], “Dose-dependent effect”; in assay [10], “Dose-dependent effect”; in assay [15], 36%.

`CC(C)C[C@H](NC(=O)[C@@H]1CCCN1C(=O)[C@@H]1CCCN1C(=O)[C@@H]1CCCN1C(=O)[C@@H]1CCCN1C(=O)[C@H](CCCNC(=N)N)NC(=O)[C@H](CCCNC(=N)N)NC(=O)[C@@H](N)CCCNC(=N)N)C(=O)N[C@@H](Cc1ccc(O)cc1)C(=O)N[C@@H](C)C(=O)O` (H-RRRPPPPLYA-OH): the outcome in assay [1] and in [8] was inactive. Besides, the fold change (FC) in [2] was 5 to 7; in assay [6] it was 5 to 7; in [11] it was < 7. The outcome in assay [3], in assay [7] and in [14] was Active. Also, in [10], the Activity result is “Dose-dependent effect”.

`CC(C)C[C@H](NC(=O)[C@H](Cc1ccc(O)cc1)NC(=O)[C@H](CCCNC(=N)N)NC(=O)[C@H](CCCNC(=N)N)NC(=O)[C@@H](N)CCCNC(=N)N)C(=O)N1CCC[C@H]1C(=O)N[C@@H](CCCNC(=N)N)C(=O)N[C@@H](Cc1c[nH]c2ccccc12)C(=O)NCC(N)=O` (H-RRRYLPRWG-NH2): the outcome in assay [17], in assay [18], in assay [20] and in [21] was inactive. The same compound yielded a fold change (FC) in assay [19] of 2. Moreover, the outcome in assay [8], in [22], in [23] and in [24] was Active.
